Key:
Assay type in all cases: functional
Conditions in all cases: Homo sapiens, read-out: Activity
HUVEC [1] = test: Antiischemic activity against hypoxia/reoxygenation-induced cell injury in HUVEC assessed as cell viability at 100 uM by MTT assay
Method in brief: (§1)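 HUVEC given hypoxia/reoxygenation (H/R) injury and treated with saponin at one of six dose groups (0.5, 1, 5, 10, 50, 100 µM). Viability was read by MTT assay, with untreated control cells and H/R-only cells as references. Values are mean ± SEM of three independent experiments, and significance was tested against the H/R group.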

HUVEC [2] = test: Antiischemic activity against hypoxia/reoxygenation-induced cell injury in HUVEC assessed as cell viability at 50 uM by MTT assay; method in brief: as §1
HUVEC [3] = test: Antiischemic activity against hypoxia/reoxygenation-induced cell injury in HUVEC assessed as cell viability at 1 uM by MTT assay; method in brief: as §1
HUVEC [4] = test: Antiischemic activity against hypoxia/reoxygenation-induced cell injury in HUVEC assessed as cell viability at 5 uM by MTT assay; method in brief: as §1
HUVEC [5] = test: Antiischemic activity against hypoxia/reoxygenation-induced cell injury in HUVEC assessed as cell viability at 0.5 uM by MTT assay; method in brief: as §1
HUVEC [6] = test: Antiischemic activity against hypoxia/reoxygenation-induced cell injury in HUVEC assessed as cell viability at 10 uM by MTT assay; method in brief: as §1

`C[C@@H](CC[C@@]1(O)O[C@H]2C[C@H]3[C@@H]4CC=C5C[C@@H](O[C@@H]6O[C@H](CO)[C@@H](O[C@@H]7O[C@@H](C)[C@H](O)[C@@H](O)[C@H]7O)[C@H](O)[C@H]6O[C@@H]6O[C@@H](C)[C@H](O)[C@@H](O)[C@H]6O)CC[C@]5(C)[C@H]4CC[C@]3(C)[C@H]2[C@@H]1C)CO[C@@H]1O[C@H](CO)[C@@H](O)[C@H](O)[C@H]1O` was tested, and the viability at 100 µM (HUVEC [1]) was 68.6%, the viability at 50 µM (HUVEC [2]) was 74.3% and the viability at 1 µM (HUVEC [3]) was 63.5%. It also gave a viability at 5 µM (HUVEC [4]) of 69.4%, a viability at 0.5 µM (HUVEC [5]) of 60.7% and a viability at 10 µM (HUVEC [6]) of 72.1%.

`C[C@@H](CC[C@@]1(O)O[C@H]2C[C@H]3[C@@H]4CC=C5C[C@@H](O[C@@H]6O[C@H](CO)[C@@H](O[C@@H]7O[C@@H](C)[C@H](O[C@@H]8O[C@@H](C)[C@H](O)[C@@H](O)[C@H]8O)[C@@H](O)[C@H]7O)[C@H](O)[C@H]6O[C@@H]6O[C@@H](C)[C@H](O)[C@@H](O)[C@H]6O)CC[C@]5(C)[C@H]4CC[C@]3(C)[C@H]2[C@@H]1C)CO[C@@H]1O[C@H](CO)[C@@H](O)[C@H](O)[C@H]1O` showed a viability at 100 µM (HUVEC [1]) of 62.8%, a viability at 50 µM (HUVEC [2]) of 73.6% and a viability at 1 µM (HUVEC [3]) of 65.2%. It also gave a viability at 5 µM (HUVEC [4]) of 69.5%, a viability at 0.5 µM (HUVEC [5]) of 64% and a viability at 10 µM (HUVEC [6]) of 73.3%.

In the case of `CC1=C(CC[C@H](C)CO[C@@H]2O[C@H](CO)[C@@H](O)[C@H](O)[C@H]2O)O[C@H]2C[C@H]3[C@@H]4CC=C5C[C@@H](O[C@@H]6O[C@H](CO)[C@@H](O[C@@H]7O[C@@H](C)[C@H](O)[C@@H](O)[C@H]7O)[C@H](O)[C@H]6O[C@@H]6O[C@@H](C)[C@H](O)[C@@H](O)[C@H]6O)C(=O)C[C@]5(C)[C@H]4CC[C@]3(C)[C@@H]12` [FISTULOSAPONIN A], the viability at 100 µM (HUVEC [1]) is reported as 78.2%, the viability at 50 µM (HUVEC [2]) is reported as 86.3% and the viability at 1 µM (HUVEC [3]) is reported as 76.3%. The viability at 5 µM (HUVEC [4]) was 80.1%, the viability at 0.5 µM (HUVEC [5]) was 59.5% and the viability at 10 µM (HUVEC [6]) was 82.7%.

With `C[C@@H](CC[C@@]1(O)O[C@H]2C[C@H]3[C@@H]4CC=C5C[C@@H](O[C@@H]6O[C@H](CO)[C@@H](O[C@@H]7O[C@@H](C)[C@H](O)[C@@H](O)[C@H]7O)[C@H](O)[C@H]6O[C@@H]6O[C@@H](C)[C@H](O)[C@@H](O)[C@H]6O)C(=O)C[C@]5(C)[C@H]4CC[C@]3(C)[C@H]2[C@@H]1C)CO[C@@H]1O[C@H](CO)[C@@H](O)[C@H](O)[C@H]1O` [FISTULOSAPONIN B] the viability at 100 µM (HUVEC [1]) was 74.8%, the viability at 50 µM (HUVEC [2]) was 82.1% and the viability at 1 µM (HUVEC [3]) was 71.8%. It also gave a viability at 5 µM (HUVEC [4]) of 77.2%, a viability at 0.5 µM (HUVEC [5]) of 65.7% and a viability at 10 µM (HUVEC [6]) of 79.4%.

With `C[C@@H](CC[C@@]1(O)O[C@H]2C[C@H]3[C@@H]4CC=C5C[C@@H](O[C@@H]6O[C@H](CO)[C@@H](O)[C@H](O)[C@H]6O[C@@H]6O[C@@H](C)[C@H](O[C@@H]7O[C@@H](C)[C@H](O)[C@@H](O)[C@H]7O)[C@@H](O)[C@H]6O)C(=O)C[C@]5(C)[C@H]4CC[C@]3(C)[C@H]2[C@@H]1C)CO[C@@H]1O[C@H](CO)[C@@H](O)[C@H](O)[C@H]1O` [FISTULOSAPONIN C] the viability at 100 µM (HUVEC [1]) was 69.5%, the viability at 50 µM (HUVEC [2]) was 84.6% and the viability at 1 µM (HUVEC [3]) was 74.8%. The viability at 5 µM (HUVEC [4]) was 79.7%, the viability at 0.5 µM (HUVEC [5]) was 71.7% and the viability at 10 µM (HUVEC [6]) was 81.2%.

`C[C@@H](CC[C@@]1(O)O[C@H]2C[C@H]3[C@@H]4CC=C5C[C@@H](O[C@@H]6O[C@H](CO)[C@@H](O)[C@H](O)[C@H]6O[C@@H]6O[C@H](CO)[C@@H](O)[C@H](O)[C@H]6O[C@@H]6O[C@H](CO)[C@@H](O)[C@H](O)[C@H]6O)C(=O)C[C@]5(C)[C@H]4CC[C@]3(C)[C@H]2[C@@H]1C)CO[C@@H]1O[C@H](CO)[C@@H](O)[C@H](O)[C@H]1O` [FISTULOSAPONIN D] gave a viability at 100 µM (HUVEC [1]) of 75.6%, a viability at 50 µM (HUVEC [2]) of 82.4% and a viability at 1 µM (HUVEC [3]) of 72.6%. It also gave a viability at 5 µM (HUVEC [4]) of 78.2%, a viability at 0.5 µM (HUVEC [5]) of 68.9% and a viability at 10 µM (HUVEC [6]) of 79.8%.

Compound `CC1=C(CC[C@H](C)CO[C@@H]2O[C@H](CO)[C@@H](O)[C@H](O)[C@H]2O)O[C@H]2C[C@H]3[C@@H]4CC=C5C[C@@H](O[C@@H]6O[C@H](CO)[C@@H](O)[C@H](O)[C@H]6O[C@@H]6O[C@H](CO)[C@@H](O)[C@H](O)[C@H]6O[C@@H]6O[C@H](CO)[C@@H](O)[C@H](O)[C@H]6O)[C@H](O)C[C@]5(C)[C@H]4CC[C@]3(C)[C@@H]12` [FISTULOSAPONIN E] has a viability at 100 µM (HUVEC [1]) of 68%, a viability at 50 µM (HUVEC [2]) of 75.4% and a viability at 1 µM (HUVEC [3]) of 64.3%. The viability at 5 µM (HUVEC [4]) was 70.2%, the viability at 0.5 µM (HUVEC [5]) was 60.9% and the viability at 10 µM (HUVEC [6]) was 77.9%.

`C[C@@H](CC[C@@]1(O)O[C@H]2C[C@H]3[C@@H]4CC=C5C[C@@H](O[C@@H]6O[C@H](CO)[C@@H](O)[C@H](O)[C@H]6O[C@@H]6O[C@H](CO)[C@@H](O)[C@H](O)[C@H]6O[C@@H]6O[C@H](CO)[C@@H](O)[C@H](O)[C@H]6O)[C@H](O)C[C@]5(C)[C@H]4CC[C@]3(C)[C@H]2[C@@H]1C)CO[C@@H]1O[C@H](CO)[C@@H](O)[C@H](O)[C@H]1O` [FISTULOSAPONIN F] was tested, and the viability at 100 µM (HUVEC [1]) was 71.2%, the viability at 50 µM (HUVEC [2]) was 77.4% and the viability at 1 µM (HUVEC [3]) was 68.3%. For the same compound, the viability at 5 µM (HUVEC [4]) was 74.1%, the viability at 0.5 µM (HUVEC [5]) was 62.3% and the viability at 10 µM (HUVEC [6]) was 75.5%.

In the case of `C[C@@H](CC[C@@]1(O)O[C@H]2C[C@H]3[C@@H]4CC=C5C[C@@H](O[C@@H]6O[C@H](CO)[C@@H](O)[C@H](O[C@@H]7O[C@H](CO)[C@@H](O)[C@H](O)[C@H]7O)[C@H]6O[C@@H]6O[C@@H](C)[C@H](O)[C@@H](O)[C@H]6O)CC[C@]5(C)[C@H]4CC[C@]3(C)[C@H]2[C@@H]1C)CO[C@@H]1O[C@H](CO)[C@@H](O)[C@H](O)[C@H]1O` [PROTOGRACILLIN], the viability at 100 µM (HUVEC [1]) is reported as 68%, the viability at 50 µM (HUVEC [2]) is reported as 78.2% and the viability at 1 µM (HUVEC [3]) is reported as 69.5%. It also gave a viability at 5 µM (HUVEC [4]) of 75.2%, a viability at 0.5 µM (HUVEC [5]) of 60.9% and a viability at 10 µM (HUVEC [6]) of 77.9%.

Reference: ChEMBL document CHEMBL1165995, “Anti-ischemia steroidal saponins from the seeds of Allium fistulosum” (2010)
